According to ChEMBL document CHEMBL1145962, “Structure-based de novo design, synthesis, and biological evaluation of non-azole inhibitors specific for lanosterol 14alpha-demethylase of fungi” (2003):
Values after ≈ are worked out from the molar mass of the structure shown.

Key:
Format in all cases: functional
Fonsecaea pedrosoi = assay: In vitro antifungal activity against Fonsecaea pedrosoi
Outline: (§1)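 Filamentous fungi were tested by NCCLS microdilution in RPMI 1640 buffered with 0.165 M MOPS. DMSO-dissolved compounds were serially diluted in medium. MIC was read at 7 days as the lowest concentration with turbidity at ≤80% inhibition versus the drug-free control.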

Trichophyton rubrum = assay: In vitro antifungal activity against Trichophyton rubrum
Outline: (§2)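 Dermatophytes tested by NCCLS serial dilution in 96-well plates, in RPMI 1640 with 0.165 M MOPS. Compounds were prepared in DMSO and diluted in medium. Incubation was at 28 °C with reading at 7 days. MIC is the lowest concentration giving turbidity at ≤80% inhibition of control growth.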

Cryptococcus neoformans = assay: In vitro antifungal activity against Cryptococcus neoformans
Outline: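 Microdilution MIC per NCCLS in MOPS (0.165 M)-buffered RPMI 1640. DMSO solutions were serially diluted in growth medium. Incubated at 35 °C as a yeast, with growth read at 72 h.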

Candida parapsilosis = assay: In vitro antifungal activity against Candida parapsilosis; conditions: Lodderomyces parapsilosis
Outline: (§3)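 NCCLS broth serial dilution in 96-well plates with RPMI 1640 buffered with 0.165 M MOPS. Compounds were dissolved in DMSO and diluted in medium. Yeasts were incubated at 35 °C and read at 24 h. MIC is the lowest concentration giving turbidity at ≤80% inhibition versus the growth control.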

Aspergillus fumigatus = assay: In vitro antifungal activity against Aspergillus fumigatus; outline: as §1
Sporothrix schenckii = assay: In vitro antifungal activity against Sporothrix schenck ii; outline: as §1
Microsporum canis = assay: In vitro antifungal activity against Microsporum canis; outline: as §2
Candida albicans = assay: In vitro antifungal activity against Candida albicans; outline: as §3

Row | SMILES | MIC (Fonsecaea pedrosoi) [µg/mL] | MIC (Trichophyton rubrum) [µg/mL] | MIC (Cryptococcus neoformans) [µg/mL] | MIC (Candida parapsilosis) [µg/mL] | MIC (Aspergillus fumigatus) [µg/mL] | MIC (Sporothrix schenckii) [µg/mL] | MIC (Microsporum canis) [µg/mL] | MIC (Candida albicans) [µg/mL]
1 | COc1ccc2c(c1)OC(C)(CCC=C(C)C)CC2O (stereo not drawn) | 320 (≈ 1160 µM) | 160 (≈ 579 µM) | 160 (≈ 579 µM) | 160 (≈ 579 µM) | 160 (≈ 579 µM) | 320 (≈ 1160 µM) | 160 (≈ 579 µM) | > 320
2 | CC(C)=CCCC1(C)CC(O)c2ccc(O)cc2O1 (stereo not drawn) | 160 (≈ 610 µM) | 80 (≈ 305 µM) | 160 (≈ 610 µM) | 80 (≈ 305 µM) | 160 (≈ 610 µM) | 80 (≈ 305 µM) | 10 (≈ 38.1 µM) | 80 (≈ 305 µM)
3 | CCCCCCCC1(C)CC(=O)c2ccc(OC)cc2O1 (stereo not drawn) | > 320 | 320 (≈ 1100 µM) | > 320 | 320 (≈ 1100 µM) | > 320 | 40 (≈ 138 µM) | 40 (≈ 138 µM) | > 320
4 | CCCCCCCC1(C)CC(=O)c2ccc(O)cc2O1 (stereo not drawn) | 80 (≈ 289 µM) | 40 (≈ 145 µM) | 80 (≈ 289 µM) | 160 (≈ 579 µM) | 160 (≈ 579 µM) | 40 (≈ 145 µM) | 80 (≈ 289 µM) | 160 (≈ 579 µM)
5 | CCCCCC1(C)C=Cc2ccc(OC)cc2O1 (stereo not drawn) | > 320 | > 320 | 320 (≈ 1300 µM) | > 320 | > 320 | > 320 | 320 (≈ 1300 µM) | > 320
6 | CCCCCC1(C)CC(=O)c2ccc(O)cc2O1 (stereo not drawn) | 80 (≈ 322 µM) | 20 (≈ 80.5 µM) | 160 (≈ 644 µM) | 160 (≈ 644 µM) | 160 (≈ 644 µM) | 80 (≈ 322 µM) | 40 (≈ 161 µM) | 320 (≈ 1290 µM)
7 | CCCCCC1(C)CC(=O)c2ccc(OC)cc2O1 (stereo not drawn) | > 320 | > 320 | > 320 | > 320 | 160 (≈ 610 µM) | > 320 | 80 (≈ 305 µM) | > 320
8 | CCCCCCCC1(C)C/C(=N/O)c2ccc(O)cc2O1 (stereo not drawn) | 40 (≈ 137 µM) | 2.5 (≈ 8.58 µM) | 20 (≈ 68.6 µM) | 20 (≈ 68.6 µM) | 10 (≈ 34.3 µM) | 10 (≈ 34.3 µM) | 0.625 (≈ 2.14 µM) | 40 (≈ 137 µM)
9 | COc1ccc2c(c1)OC(C)(CCC=C(C)C)CC2=O (stereo not drawn) | > 320 | > 320 | > 320 | > 320 | 160 (≈ 583 µM) | 320 (≈ 1170 µM) | 80 (≈ 292 µM) | > 320
10 | CC(C)CC1(C)CC(=O)c2ccc(O)cc2O1 (stereo not drawn) | 160 (≈ 683 µM) | 160 (≈ 683 µM) | 320 (≈ 1370 µM) | 320 (≈ 1370 µM) | 160 (≈ 683 µM) | 320 (≈ 1370 µM) | 40 (≈ 171 µM) | > 320
11 | CCCCCC1(C)CC(O)c2ccc(O)cc2O1 (stereo not drawn) | 40 (≈ 160 µM) | 20 (≈ 79.9 µM) | 80 (≈ 320 µM) | 40 (≈ 160 µM) | 80 (≈ 320 µM) | 20 (≈ 79.9 µM) | 10 (≈ 39.9 µM) | 160 (≈ 639 µM)
12 | CCCCCCCC1(C)CC(O)c2ccc(OC)cc2O1 (stereo not drawn) | 160 (≈ 547 µM) | 80 (≈ 274 µM) | 80 (≈ 274 µM) | 160 (≈ 547 µM) | 80 (≈ 274 µM) | 40 (≈ 137 µM) | 80 (≈ 274 µM) | 320 (≈ 1090 µM)
13 | CC(C)=CCCC1(C)CC(=O)c2ccc(O)cc2O1 (stereo not drawn) | 160 (≈ 615 µM) | 80 (≈ 307 µM) | 160 (≈ 615 µM) | 80 (≈ 307 µM) | 80 (≈ 307 µM) | 160 (≈ 615 µM) | 40 (≈ 154 µM) | 160 (≈ 615 µM)
14 | CCCCCCCC1(C)CC(O)c2ccc(O)cc2O1 (stereo not drawn) | 80 (≈ 287 µM) | 20 (≈ 71.8 µM) | 40 (≈ 144 µM) | 20 (≈ 71.8 µM) | 80 (≈ 287 µM) | 40 (≈ 144 µM) | 2.5 (≈ 8.98 µM) | 40 (≈ 144 µM)
15 | CCCCCCCCCC1(C)CC(=O)c2ccc(O)cc2O1 (stereo not drawn) | > 320 | > 320 | > 320 | > 320 | 80 (≈ 263 µM) | > 320 | 80 (≈ 263 µM) | > 320
16 | OC(Cn1cncn1)(Cn1cncn1)c1ccc(F)cc1F [FLUCONAZOLE] | 64 (≈ 209 µM) | 0.5 (≈ 1.63 µM) | 32 (≈ 104 µM) | 8 (≈ 26.1 µM) | 16 (≈ 52.2 µM) | 0.25 (≈ 0.816 µM) | 0.5 (≈ 1.63 µM) | 4 (≈ 13.1 µM)
17 | CCCCCC1(C)CC(O)c2ccc(OC)cc2O1 (stereo not drawn) | > 320 | 20 (≈ 75.7 µM) | 160 (≈ 605 µM) | 160 (≈ 605 µM) | 80 (≈ 303 µM) | > 320 | 20 (≈ 75.7 µM) | 320 (≈ 1210 µM)
18 | CC(C)=CCCC1(C)C/C(=N/O)c2ccc(O)cc2O1 (stereo not drawn) | 20 (≈ 72.6 µM) | 5 (≈ 18.2 µM) | 40 (≈ 145 µM) | 40 (≈ 145 µM) | 40 (≈ 145 µM) | 40 (≈ 145 µM) | 2.5 (≈ 9.08 µM) | 80 (≈ 291 µM)
19 | CCCCCCCC1(C)C=Cc2ccc(OC)cc2O1 (stereo not drawn) | > 320 | > 320 | > 320 | > 320 | > 320 | > 320 | 320 (≈ 1170 µM) | > 320
20 | CCCCCC1(C)C/C(=N/O)c2ccc(O)cc2O1 (stereo not drawn) | 40 (≈ 152 µM) | 5 (≈ 19 µM) | 40 (≈ 152 µM) | 40 (≈ 152 µM) | 80 (≈ 304 µM) | 40 (≈ 152 µM) | 5 (≈ 19 µM) | 160 (≈ 608 µM)
21 | COc1ccc2c(c1)OC(C)(CCC=C(C)C)C=C2 (stereo not drawn) | > 320 | 40 (≈ 155 µM) | > 320 | > 320 | > 320 | 320 (≈ 1240 µM) | 80 (≈ 310 µM) | > 320
